High-throughput results: PubChem, Broad Institute
A selection: hits, their analogues and other compounds. The true share with any hit is near 2.2%.
PGC1a acetyl inh: PGC1a acetylation modulation, inhibitor mode; U2OS PGC1a acetylation, AlphaScreen anti-acetyl-lysine; with virally co-expressed GCN5 acetyltransferase; inhibition, % at 15.6 µM; hit rate 0.17% among 350,000; AID 651687;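 active = every replicate shows inhibition of at least 40%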;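 also: 0% = neutral control wells and 100% = positive control wells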
FN deposit inh: fibronectin deposition inhibition; AH1F fibroblasts, Alexa488-fibronectin deposition fluorescence, overnight; hit rate 0.086% among 350,000; inhibition, % at 12.6 µM; AID 743247;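 active = mean inhibition across replicates of 30% or more, regardless of how many single replicates reach that level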;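 also: positive control wells lacked labelled fibronectin entirely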
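Assay system: AH1F fibroblasts assembling fluorescent fibronectin matrix; Amount: 10000 AH1F cells per well; Buffer or medium: DMEM, 2% serum; Probe or stimulus: Alexa488-fibronectin, 24 nM final in well; Doses: single compound dose, delivered by pin transfer; Incubation: 1 h adhesion, overnight exposure; Measured by: fluorescence 485/525 nm; Read-out: fibronectin deposition inhibition.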
SIRT5 inh: blocks human SIRT5 desuccinylation of peptide | Purified SirT5, succinyl-peptide AMC, trypsin-coupled fluorescence | AID 652115 | Q9NXA8 | hit rate 1.1% among 330,000 | inhibition, % at 15 µM; in the data active = inhibition above about 15%
ERAP1 HTS inh: inhibitors of human ERAP1 aminopeptidase. Q9NZ08. recombinant ERAP1, Leu-AMC fluorescence, 60 min. inhibition, % at 10.7 µM. hit rate 0.15% among 340,000. AID 652197;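 active = mean replicate inhibition of at least 30%, or all replicates individually reaching that 30% level; inactive = mean below 30% and not every replicate reaching it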;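 also: 0% = neutral control wells and 100% = L-leucinethiol positive control wells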
FGF22 binding: shifts melting point of recombinant human FGF22; Q9HCT0; recombinant FGF22 thermal shift, SYPRO orange fluorescence; percent of sucrose octasulfate shift, DMSO zero; activity (Tm shift, normalised), % at 9.99 µM; hit rate 1.5% among 340,000; AID 651658;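 active = mean Tm shift, scaled 0 neutral to 100 positive control, at about 1.3% or above, every replicate too, limit read from the data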
Target sequence (Q9HCT0 whole entry, looked up): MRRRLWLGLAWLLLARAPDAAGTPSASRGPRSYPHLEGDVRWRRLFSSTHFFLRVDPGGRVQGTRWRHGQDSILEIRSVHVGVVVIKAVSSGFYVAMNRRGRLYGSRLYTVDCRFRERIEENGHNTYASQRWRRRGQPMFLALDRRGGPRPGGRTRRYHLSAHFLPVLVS
* = called active by the depositor; x = no result shown.

SMILES	PGC1a acetyl inh	FN deposit inh	SIRT5 inh	ERAP1 HTS inh	FGF22 binding
Cc1noc(C)c1NC(=O)N(C)C[C@H]1Oc2c(NC(=O)Nc3ccc(F)cc3)cccc2C(=O)N([C@H](C)CO)C[C@H]1C	5	x	0	-4	0
Cc1nn(CC(=O)c2cccc(Cl)c2)c(C)c1[N+](=O)[O-]	-1	-1	-1	3	43*
Cc1ccccc1C(=O)NCC(=O)OC(C)C(=O)Nc1ccnn1C(C)C (stereo not given)	x	2	-4	-4	0
COC(=O)C[C@H]1C[C@H]2c3cc(N(C)C)ccc3O[C@H]2[C@@H](CO)O1	-3	-1	-2	0	-1
O=C(Nc1ccccc1)Nc1ccc(F)cc1F	x	0	-1	-5	43*
CC(=O)c1ccc(NC(=S)Nc2ccc3cn[nH]c3c2)cc1	-5	x	9	3	1.8*
COc1ccc(N2CCN(C(=O)CSc3ccc([N+](=O)[O-])cc3)CC2)cc1	-9	-6	7	4	0
C[C@@H]1CN([C@H](C)CO)S(=O)(=O)c2ccc(-c3ccccc3)cc2O[C@@H]1CN(C)C(=O)C1CCC1	-15	x	x	x	x
C[C@@H]1CN([C@@H](C)CO)C(=O)Cc2cc(NC(=O)NC3CCCCC3)ccc2O[C@@H]1CN(C)Cc1ccc(C(=O)O)cc1	-2	x	-3	0	0
C[C@@H]1CCCCO[C@@H](CN(C)C(=O)Nc2ccc3c(c2)OCO3)[C@H](C)CN([C@H](C)CO)C(=O)c2cc(NC(=O)C3CCCCC3)ccc2O1	-6	x	6	1	0
CC(C)NC(=O)N(C)C[C@@H]1Oc2ccccc2C(=O)N(C)C[C@H]1C	x	7	x	x	x
C[C@H]1CN([C@@H](C)CO)S(=O)(=O)c2ccc(/C=C/c3ccccc3)cc2O[C@@H]1CN(C)C(=O)NC1CCCCC1	-5	x	30*	1	0
CC(C)CC#Cc1ccc([C@H]2[C@H](CO)N3CCCCN(C(=O)NC4CCCC4)C[C@@H]23)cc1	-9	x	17*	2	0
COc1ccc(CCNC(=O)CN(c2cc([N+](=O)[O-])ccc2OC)S(C)(=O)=O)cc1	4	-5	-3	-9	43*
O=S1c2ccccc2Nc2ccccc21	x	-21	25*	0	0
O=C(Nc1cccc(Cl)c1)N[C@@H]1CC[C@@H](CCNC(=O)C2CC2)O[C@@H]1CO	3	1	0	-1	0
COc1ccc(C/C(C)=N/NC(=O)c2ccc(C)cc2C)cc1	18	-11	0	0	44*
COc1cccc(C(=O)Nc2ccc3c(c2)OC[C@@H](C)N(C(C)=O)C[C@@H](C)[C@H](OC)CN(C)C3=O)c1	-6	5	-1	1	0
O=C(N/N=C/c1oc(O)c2ccccc12)c1ccccc1	x	-17	4	3	44*
CC1(C(=O)NS(=O)(=O)c2ccccc2)CCN1C(=O)Cc1cccc2ccccc12 (stereo not given)	x	x	1	1	0
CC(C)Nc1nc(-c2ccccc2CO)c2sccc2n1	-14	-2	x	-15	43*
CC(C)CC#Cc1ccc2c(c1)O[C@H](CN(C)C(=O)NC1CCCC1)[C@H](C)CN([C@@H](C)CO)S2(=O)=O	7	10	4	2	0
CCCNC(=O)C[C@H]1C[C@H]2c3cc(NC(=O)CN(C)C)ccc3O[C@H]2[C@@H](CO)O1	-2	-6	x	x	0
CCCNC(=O)c1cc2c(c(-c3cccc(-c4cccc(OC)c4)c3)n1)[C@H](CCO)N([S@@](=O)C(C)(C)C)C2	-5	-8	18*	0	0
C[C@@H](NC(=O)[C@H]1[C@H](CO)[C@H]2Cn3c(ccc(-c4ccccc4F)c3=O)[C@@H]1N2C)c1ccccc1	x	x	-6	0	0
SMILES	PGC1a acetyl inh	FN deposit inh	SIRT5 inh	ERAP1 HTS inh	FGF22 binding
Cc1ccc(S(=O)(=O)N(C)C[C@@H]2Oc3ccc(NS(=O)(=O)c4c(C)noc4C)cc3C(=O)N([C@@H](C)CO)C[C@H]2C)cc1	2	x	-1	-1	0
O=C(CCCN1C(=O)/C(=C/c2cccs2)SC1=S)Nc1cccnc1	9	-1	-2	-1	44*
C[C@H]1CN([C@@H](C)CO)C(=O)c2cc(NC(=O)C3CCCCC3)ccc2O[C@@H]1CN(C)CC1CC1	-7	x	22*	4	0
O=S(=O)(N[C@@H]1CCCN(Cc2ccc(OCCO)cc2)C1)c1ccccc1	x	x	x	3	0
C/C=C/c1ccc2c(c1)O[C@@H](CN(C)C(=O)Nc1ccc(C(F)(F)F)cc1)[C@@H](C)CN([C@H](C)CO)S2(=O)=O	-3	1	9	0	1.4*
COc1ccc(NC(=O)/C(Cl)=C(/Cl)S(=O)(=O)Cc2ccccc2)cn1	64*	x	x	x	x
